# MEKK3 PB1 HTS = modulators (inhibitors or enhancers) of MEK5 binding to human MEKK3 PB1 domain. binding response (% of control), % at 10 µM. bead-based flow cytometry, Alexa488-MEK5 binding to MEKK3; actives lie on both sides; 0 = blocked by unlabeled MEK5, 100 = vehicle. 290,000 tested, 1.4% active. AID 1529;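 active = binding response more than 3 SD above or below the average of its plate-row segment, actives on both sides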;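 note: Alexa488 bead fluorescence after subtracting the streptavidin-only scavenger bead signal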
# Target sequence (Q99759 whole entry, looked up, the tested form may be a part): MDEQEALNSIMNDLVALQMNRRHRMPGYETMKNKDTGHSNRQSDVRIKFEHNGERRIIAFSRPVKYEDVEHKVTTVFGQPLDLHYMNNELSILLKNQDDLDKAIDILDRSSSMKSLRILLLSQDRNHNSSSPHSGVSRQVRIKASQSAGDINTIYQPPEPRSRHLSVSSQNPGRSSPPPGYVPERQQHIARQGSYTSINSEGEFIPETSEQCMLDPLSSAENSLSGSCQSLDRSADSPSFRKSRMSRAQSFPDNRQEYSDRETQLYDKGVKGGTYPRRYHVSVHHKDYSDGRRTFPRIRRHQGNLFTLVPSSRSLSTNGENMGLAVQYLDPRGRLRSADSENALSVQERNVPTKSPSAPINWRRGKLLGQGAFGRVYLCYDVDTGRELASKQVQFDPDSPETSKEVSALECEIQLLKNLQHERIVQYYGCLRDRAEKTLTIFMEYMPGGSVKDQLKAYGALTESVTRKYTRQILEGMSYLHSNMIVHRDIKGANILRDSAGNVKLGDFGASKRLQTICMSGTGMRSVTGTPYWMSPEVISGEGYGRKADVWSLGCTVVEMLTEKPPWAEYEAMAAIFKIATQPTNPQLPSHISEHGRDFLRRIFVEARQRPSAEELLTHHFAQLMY
# ABCG2 block = blocks JC-1 efflux by human ABCG2 transporter. Q9UNQ0. IgMXP3 cells, flow cytometry. inhibition, % at 6.6 µM. 190,000 tested, 0.1% active. AID 1325;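 active = inhibition above 80%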;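 note: 0% = DMSO and 100% = nicardipine control wells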
#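 Incubation: cells with compound and JC-1, 10 min at 25 °C, rotating, no wash / Test system: IgMXP3 (ABCG2) plus far-red-tagged CCRF-Adr (ABCB1) cells / Compound dosing: one concentration, 6.6 µM final / Also added: JC-1 fluorescent substrate / Evaluation: efflux inhibition in percent versus controls / Detection: flow cytometry, 530 nm JC-1 signal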
# MEKK2wt PB1 HTS = raises or lowers MEK5 binding to wildtype human MEKK2 PB1 domain; Q9Y2U5; bead flow cytometry, Alexa488-MEK5 binding to MEKK2 WT; actives lie on both sides; binding response (% of control), % at 10 µM; 290,000 tested, 1.1% active; AID 1531; in the data active = binding response below about 67% or above about 130%
# MEKK2mut PB1 HTS = signal of MEK5 binding to mutant human MEKK2 PB1 domain | bead flow cytometry, Alexa488-MEK5 binding to MEKK2 mutant | percent response, % at 10 µM | 290,000 tested, 0.35% active; in the data active = percent response above about 24%, passing the limit was not always enough
# ABCB1 block = blocks JC-1 efflux by human ABCB1 transporter; inhibition, % at 6.6 µM; CCRF-Adr cells, flow cytometry; AID 1326; 190,000 tested, 0.067% active; P08183; in the data active = inhibition above about 40%;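 note: 0% = vehicle and 100% = reference inhibitor; higher value means more JC-1 retained so stronger ABCB1 efflux block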
# MEKK2wt confirm = raises or lowers MEK5 binding to wildtype human MEKK2, retest | shares compounds with MEKK3 PB1 HTS | bead flow cytometry, Alexa488-MEK5 binding to MEKK2 WT; actives lie on both sides | binding response (% of control), % at 10 µM | 5,900 tested, 2.4% active; in the data active = binding response below about 16% or above about 210%; inactive = in between
# MEKK2mut-MEK5 = signal of MEK5 binding to mutant human MEKK2, retest; 5,900 tested, 2% active; percent response, % at 10 µM; shares compounds with MEKK3 PB1 HTS; bead flow cytometry, Alexa488-MEK5 binding to MEKK2 mutant; AID 1893; in the data active = percent response mostly above about 71%, no sharp cut-off; inactive = mostly below about 38%;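 note: higher means compound restores mutant binding toward wildtype level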
# MEKK3 confirm = MEKK3-MEK5 PB1 inhibition, single concentration confirmation; binding response (% of control), % at 10 µM; shares compounds with MEKK3 PB1 HTS; AID 1894; 5,900 tested, 1.8% active; bead flow cytometry, Alexa488-MEK5 binding to MEKK3; hits give low values;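 active = binding response below 72% of control, or above a set upper limit, though filed actives all read lower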;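 note: 100% = DMSO only wells and 0% = binding blocked by excess unlabeled MEK5; lower values mean stronger disruption of MEK5 binding to MEKK3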
# * = called active by the depositor; / = no result shown; [ ] = remark or other dose. Most compounds without a hit are left out; they make up all but 2.3% or so of the library.
SMILES,MEKK3 PB1 HTS,ABCG2 block,MEKK2wt PB1 HTS,MEKK2mut PB1 HTS,ABCB1 block,MEKK2wt confirm,MEKK2mut-MEK5,MEKK3 confirm
COc1ccc(NC(=O)c2cccc(NC3=NC4CS(=O)(=O)CC4S3)c2)cc1Cl (configuration not stated),98.0,/,99.0,-5.0,/,/,/,/
C[C@H](NC(=O)[C@H]1N2C(=O)c3ccccc3C2SC1(C)C)C(=O)N1CCC[C@H]1C(=O)O (some centres not stated),103.0,/,103.0,1.0,/,/,/,/
CCCOc1ccc(N2C(=O)CC(NCc3ccc(S(N)(=O)=O)cc3)C2=O)cc1 (configuration not stated),99.0,1.1,104.0,-7.0,0.6,/,/,/
CNC(=O)OC(C)CNS(=O)(=O)c1ccc(C)cc1 (configuration not stated),2.0*[inhibitor],-1.2,2.0*[inhibitor],-21.0,-0.5,104.0,18.0,104.0
O=C(N/N=C/c1c[nH]c2ccccc12)c1cc(-c2ccc3ccccc3c2)n[nH]1,112.0,-1.9,138.0*,15.0,-0.5,104.0,-5.0,102.0
CCOC(=O)COc1ccc(/C=C2/C(=O)NN(c3ccc(F)cc3)C2=O)cc1OC,116.0,/,167.0*,15.0,/,98.0,-1.0,101.0
CC(CNC(=O)c1ccc(C#N)cc1)NC(=O)c1ccc(C#N)cc1 (configuration not stated),98.0,/,100.0,-4.0,/,/,/,/
CC(C)c1ccccc1-n1c(SCC(=O)N2CCc3ccccc3C2)nc2ccccc2c1=O,155.0*,2.3,103.0,0.0,5.4,92.0,-8.0,98.0
CS(=O)(=O)Nc1ccc(C2=NN(S(=O)(=O)c3ccccc3)C(c3cccs3)C2)cc1 (configuration not stated),7.0*[inhibitor],-0.6,/,/,0.3,79.0,-1.0,73.0
COC(=O)C1=C(C(=O)OC)[C@@H]2N(C)c3ccccc3[C@@]23C[C@@H](CO)N(C(=O)C2CCC2)C3=N1,108.0,/,104.0,5.0,/,/,/,/
CN(CCO)C(=O)C(c1ccccc1)c1ccccc1,95.0,/,94.0,-3.0,/,/,/,/
N#CCCn1cc(CNCc2ccccc2)c(-c2cccc([N+](=O)[O-])c2)n1,105.0,3.3,160.0*,23.0,0.5,144.0,21.0,99.0
Cc1ccc2nc(C3CCCCC3)[nH]c2c1,106.0,/,105.0,16.0,/,/,/,/
CC1Cc2ccccc2N1C(=O)CNCCCN(C)C (configuration not stated),/,0.0,/,/,0.0,/,/,/
CCOc1ccc(Nc2cc(C)c3ccccc3n2)cc1,105.0,/,111.0,4.0,/,/,/,/
Cc1ccc(C(=O)N/C(=C\c2ccc(Br)cc2)c2nc(=S)[nH][nH]2)cc1,97.0,-2.2,65.0*[inhibitor],-10.0,-0.6,82.0,-15.0,96.0
CCC(=O)Nc1ccc(C(=O)CSc2nnc(-c3ccc(NS(C)(=O)=O)cc3)n2C)cc1OC,73.0*[inhibitor],-2.9,94.0,-1.0,-0.3,103.0,4.0,104.0
C#CCOCCOCCOCCNc1nc(N2CCN(C(=O)[C@H](C)n3cc(CCCN=C(N)N)nn3)CC2)nc(N2CCN(C(=O)[C@H](CCCCN)n3cc(CCCC)nn3)CC2)n1,110.0,-2.3,110.0,-1.0,0.6,/,/,/
CCN(CC)c1ccc(/C=C(\C#N)c2ccccn2)cc1,99.0,0.1,96.0,-1.0,-1.7,/,/,/
COc1cc(C2C(C#N)=C(N)N(N(C)C)C3=C2C(=O)CC(C)(C)C3)ccc1O (configuration not stated),105.0,/,108.0,2.0,/,/,/,/
CN(Cc1ccccc1)S(=O)(=O)c1ccc2c(c1)n(C)c(=O)c(=O)n2C,130.0*,/,120.0,32.0,/,97.0,0.0,97.0
COc1ccc(CCNC(=O)c2cc3c(=O)n(C)c4ccccc4c3n2C)cc1OC,132.0*,/,114.0,31.0,/,97.0,-6.0,96.0
CCC(=O)Nc1ccc(-c2nnc(SCC(=O)N3CCCCC3)n2C)cc1,2.0*[inhibitor],15.3,1.0*[inhibitor],-15.0,3.6,103.0,1.0,108.0
Cn1nc(C(F)(F)F)c(-c2ccc(F)cc2)c1NC(=O)c1cccnc1,128.0*,/,118.0,28.0,/,107.0,0.0,103.0
CN(C)C(CNC(=O)c1coc2ccccc2c1=O)c1ccccc1 (configuration not stated),97.0,/,92.0,-4.0,/,/,/,/
Cc1cc(C)nc(SCCC(=O)N2CCOCC2)n1,123.0*,-0.2,123.0,11.0,-0.1,99.0,-1.0,100.0
CS(=O)(=O)N1CCN(Cc2cc(=O)n3ccsc3n2)CC1,107.0,/,110.0,4.0,/,/,/,/

# Source: PubChem BioAssay
